Here are results for three compounds from ChEMBL document CHEMBL1121504, “Aporphines. 31. Synthesis and antitumor activity of aporphine nitrogen mustards” (1980).

The structures appear in SMILES notation.

For assay [1], the system named is Mus musculus. Briefly: (§1) Antitumor activity against intraperitoneally implanted lymphoid leukemia (LE1210) tumor system at dose 100 mg/kg. Type of assay: functional. To be noted: route intraperitoneal. In outline: (§2)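 Murine-screen tumor implanted intraperitoneally and treated at the listed mg/kg doses under standard NCI protocols. Activity is read out as T/C, the treated-to-control ratio.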

In assay [2] the test system is Mus musculus. The assay is described as follows: Antitumor activity against intraperitoneally implanted lymphoid leukemia (LE1210) tumor system at dose 12.5 mg/kg. It is filed as functional. To be noted: route intraperitoneal. In outline: as §2
The test system of assay [3] is Mus musculus. The assay is described as follows: (§3) Antitumor activity against intraperitoneally implanted lymphoid leukemia (LE1210) tumor system at dose 25 mg/kg. Type of assay: functional. To be noted: route intraperitoneal. In outline: as §2
Assay [4] has as its system Mus musculus. The assay is described as follows: (§4) Antitumor activity against intraperitoneally implanted lymphoid leukemia (LE1210) tumor system at dose 50 mg/kg. It is filed as functional. The conditions noted are these: route intraperitoneal. In outline: as §2
In assay [5] the test system is Mus musculus. The assay is described as follows: Antitumor activity against intraperitoneally implanted lymphoid leukemia (LE1210) tumor system at dose 6.25 mg/kg. It is filed as functional. To be noted: route intraperitoneal. In short, it runs like this:
as §2

The subject of assay [6] is P388. The assay is described as follows: Antitumor activity against intraperitoneally implanted lymphocytic leukemia (P388) system at dose 16 mg/kg. It is filed as functional, Mus musculus. The conditions noted are these: route intraperitoneal. In outline:
as §2

In assay [7] the test system is P388. Briefly: Antitumor activity against intraperitoneally implanted lymphocytic leukemia (P388) system at dose 4 mg/kg. Type of assay: functional, Mus musculus. The conditions noted are these: route intraperitoneal. In outline:
as §2

Assay [8] deals with P388. Briefly: Antitumor activity against intraperitoneally implanted lymphocytic leukemia (P388) system at dose 8 mg/kg. To be noted: route intraperitoneal. It is filed as functional, Mus musculus. In outline: as §2
The nature of assay [9]: Antitumor activity against intracerebrally implanted ependymoblastoma (EM) tumor system at dose 16 mg/kg. Type of assay: functional. In short, it runs like this: (§5)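 Tumor implanted […] and treated at the listed mg/kg doses under standard NCI protocols. Activity is read out as T/C, the treated-to-control ratio.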
Assay [10] is described as follows: Antitumor activity against intracerebrally implanted ependymoblastoma (EM) tumor system at dose 4 mg/kg. It is filed as functional. In outline:
as §5

Assay [11] can be described thus: Antitumor activity against intracerebrally implanted ependymoblastoma (EM) tumor system at dose 8 mg/kg. Type of assay: functional. In short, it runs like this: as §5
Assay [12] deals with P388. Briefly: Antitumor activity against intraperitoneally implanted P388 lymphocytic leukemia (P388) system at dose 12.5 mg/kg. It is filed as functional, Mus musculus. To be noted: route intraperitoneal. In short, it runs like this: as §2
Assay [13] relates to P388. The assay is described as follows: Antitumor activity against intraperitoneally implanted P388 lymphocytic leukemia (P388) system at dose 25 mg/kg. It is filed as functional, Mus musculus. The conditions noted are these: route intraperitoneal. In outline:
as §2

Assay [14] concerns P388. The assay is described as follows: Antitumor activity against intraperitoneally implanted P388 lymphocytic leukemia (P388) system at dose 3.13 mg/kg. To be noted: route intraperitoneal. It is filed as functional, Mus musculus. In outline:
as §2

The subject of assay [15] is P388. The assay is described as follows: Antitumor activity against intraperitoneally implanted P388 lymphocytic leukemia (P388) system at dose 6.25 mg/kg. Type of assay: functional, Mus musculus. The conditions noted are these: route intraperitoneal. In short, it runs like this:
as §2

Assay [16] has as its system B16. The assay is described as follows: Antitumor activity against B16 melanoma tumor system at dose 12.5 mg/kg. Type of assay: functional, Mus musculus. In outline:
(§6)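 B16 melanocarcinoma assay run at the listed mg/kg doses under standard NCI protocols. Activity is read out as T/C, the treated-to-control ratio.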

Assay [17] concerns B16. The assay is described as follows: Antitumor activity against B16 melanoma tumor system at dose 25 mg/kg. Type of assay: functional, Mus musculus. In short, it runs like this: as §6
For assay [18], the system named is B16. The assay is described as follows: Antitumor activity against B16 melanoma tumor system at dose 50 mg/kg. It is filed as functional, Mus musculus. In outline:
as §6

Assay [19] concerns B16. Briefly: Antitumor activity against intracerebrally implanted B16 melanoma tumor system at dose 16 mg/kg. It is filed as functional, Mus musculus. In outline:
as §5

Assay [20] concerns B16. Briefly: Antitumor activity against intracerebrally implanted B16 melanoma tumor system at dose 8 mg/kg. Type of assay: functional, Mus musculus. In short, it runs like this:
as §5

For assay [21], the system named is L1210. Described as §1. It is filed as functional, Mus musculus. The conditions noted are these: route intraperitoneal. In short, it runs like this:
as §2

For assay [22], the system named is L1210. The assay is described as §3. To be noted: route intraperitoneal. Type of assay: functional, Mus musculus. In short, it runs like this:
as §2

In assay [23] the test system is L1210. Described as §4. It is filed as functional, Mus musculus. The conditions noted are these: route intraperitoneal. In outline: as §2
For assay [24], the system named is P388. Briefly: Antitumor activity against intraperitoneally implanted lymphocytic leukemia (P388) system at dose 12.5 mg/kg. It is filed as functional, Mus musculus. To be noted: route intraperitoneal. In outline:
as §2

Assay [25] relates to P388. Briefly: Antitumor activity against intraperitoneally implanted lymphocytic leukemia (P388) system at dose 25 mg/kg. It is filed as functional, Mus musculus. The conditions noted are these: route intraperitoneal. In short, it runs like this: as §2
Assay [26] relates to P388. The assay is described as follows: Antitumor activity against intraperitoneally implanted lymphocytic leukemia (P388) system at dose 50 mg/kg. The conditions noted are these: route intraperitoneal. Type of assay: functional, Mus musculus. In outline:
as §2

For assay [27], the system named is P388. The assay is described as follows: Antitumor activity against intraperitoneally implanted lymphocytic leukemia (P388) system at dose 6.25 mg/kg. It is filed as functional, Mus musculus. The conditions noted are these: route intraperitoneal. In short, it runs like this:
as §2

Assay [28] can be described thus: Antitumor activity against intracerebrally implanted ependymoblastoma (EM) tumor system at dose 12.5 mg/kg. Type of assay: functional. In short, it runs like this: as §5
Assay [29] can be described thus: Antitumor activity against intracerebrally implanted ependymoblastoma (EM) tumor system at dose 25 mg/kg. Type of assay: functional. In short, it runs like this: as §5
Assay [30] can be described thus: Antitumor activity against intracerebrally implanted ependymoblastoma (EM) tumor system at dose 50 mg/kg. It is filed as functional. In outline: as §5

With `COc1cc2c3c(c1)-c1c(ccc(OC)c1OC)CC3N(CCN(CCCl)CCCl)CC2` (stereo not given), the T/C in the assay on Mus musculus [1] was found to be 87; with Mus musculus [2] it was 98; with Mus musculus [3], 101; in the assay on Mus musculus [4] it was 101; with Mus musculus [5], 101; with P388 [6], 113. Also, the T/C in the assay on P388 [7] turned out to be 106; in the assay on P388 [8] it was 127; in [9], 108; in assay [10], 108; in assay [11], 104.
In the case of `COc1ccc2c(c1O)-c1cc(O)cc3c1C(C2)N(C(=O)CN(CCCl)CCCl)CC3` (stereo not given), the T/C worked out at 158 in the assay with P388 [12], 114 with P388 [13], 130 in the assay on P388 [14] and 149 with P388 [15].
With `COc1ccc2c(c1OC(C)=O)-c1cc(O)cc3c1C(C2)N(C(=O)CN(CCCl)CCCl)CC3` (stereo not given), the T/C in the assay with B16 [16] is recorded as 134; with B16 [17] it was 135; in the assay on B16 [18], 170; in the assay on B16 [19], 102; with B16 [20], 111; in the assay on L1210 [21], 88. Besides, the T/C in the assay on L1210 [22] was determined as 136; in the assay with L1210 [23] it was 127; in the assay with P388 [24], 174; in the assay on P388 [25], 168; with P388 [26] it was 130; in the assay on P388 [27], 143. Also, the T/C worked out at 94 in assay [28], 99 in [29] and 86 in assay [30].
